Data set [1] has as its system HCT-116. As to the kind of experiment: Induction of apoptosis in human HCT116 cells pretreated with Z-VAD-FMK pan-caspase inhibitor for 1 hr assessed as cleavage of PARP at 0.5 to 2 uM after 48 hrs by Western blot analysis. The data set is classed as functional, cell-based. The method, boiled down:
(§1)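 HCT116 cells, with or without a 1 h pretreatment with 20 μM Z-VAD-FMK, exposed for 48 h. Lysed on ice in Hepes/NaCl/Triton X-100 buffer with protease/phosphatase inhibitors and clarified at 12,000×g. Equal protein run by SDS-PAGE, blotted to nitrocellulose, probed overnight at 4 °C for PARP, caspase 3, caspase 7 and β-actin. HRP secondaries, ECL detection.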

The subject of data set [2] is HCT-116. As to the kind of experiment: Induction of apoptosis in human HCT116 cells assessed as activation of caspase 3/7 after 48 hrs by Western blot analysis. The data set is classed as functional, cell-based. The method, boiled down:
as §1
(A western blot detects proteins with antibodies after separation by electrophoresis.)

In data set [3] the test system is HCT-116. The experiment in a line: Induction of apoptosis in human HCT116 cells pretreated with Z-VAD-FMK pan-caspase inhibitor for 1 hr assessed as activation of caspase 3/7 at 0.5 to 2 uM after 48 hrs by Western blot analysis. Type of data set: functional, cell-based. The method, boiled down: as §1
The subject of data set [4] is HCT-116. The experiment in a line: Induction of apoptosis in human HCT116 cells pretreated with Z-VAD-FMK pan-caspase inhibitor for 1 hr assessed as activation of caspase 3/7 at 1.0 to 4.0 uM after 24 hrs by Caspase-Glo 3/7 assay.
In data set [5] the test system is HCT-116. As to the kind of experiment: Induction of apoptosis in human HCT116 cells assessed as activation of caspase 3/7 at 1.0 to 4.0 uM after 24 hrs by Caspase-Glo 3/7 assay.
Data set [6] concerns HCT-116. As to the kind of experiment: Antitumor activity against human HCT116 cells xenografted in BALB/C nude mouse assessed as tumor growth inhibition at 30 mg/kg, ip once daily for 14 days starting on day 14 post tumor implantation measured on day 32. The data set is classed as functional, organism-based. The gist of the method: (§2)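 BALB/c nude male mice (18–20 g) implanted subcutaneously in the right axilla with HCT116 cells. Dosing began once tumors exceeded 100 mm³ (day 14). Test agent given 10 mg/kg i.v. or 30 mg/kg i.p. daily for 14 days; 5-FU 15 mg/kg as reference. Vehicle 1% DMSO in sterile saline; 6 mice per treated group, 10 per control. Relative tumor volume and body weight tracked.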
Background: In xenograft studies the graft and the host belong to different species.

For data set [7], the system named is HCT-116. As to the kind of experiment: Antitumor activity against human HCT116 cells xenografted in BALB/C nude mouse assessed as tumor growth inhibition at 10 mg/kg, iv once daily for 14 days starting on day 14 post tumor implantation measured on day 32. Type of data set: functional, organism-based. The method, boiled down:
as §2

The subject of data set [8] is HCT-116. The experiment in a line: Induction of apoptosis in human HCT116 cells after 48 hrs by Annexin V-FITC/propidium iodide staining-based FACS analysis. The data set is classed as functional, cell-based. (In general: Flow cytometry measures light scatter and fluorescence of single cells or particles in a stream.)
Data set [9] relates to HCT-116. The experiment in a line: Induction of apoptosis in human HCT116 cells assessed as cleavage of PARP after 48 hrs by Western blot analysis. Type of data set: functional, cell-based. The gist of the method: as §1
Data set [10] deals with HCT-116. The experiment in a line: Induction of apoptosis in human HCT116 cells pretreated with Z-VAD-FMK pan-caspase inhibitor for 1 hr assessed as late apoptotic cells at 2 uM after 48 hrs by Annexin V-FITC/propidium iodide staining-based FACS analysis (reference value: 3.15%). The data set is classed as functional. Further details: scale not given: the % may be the effect or the level left.

The subject of data set [11] is HCT-116. The experiment in a line: Induction of apoptosis in human HCT116 cells assessed as cleavage of PARP at 2 uM after 48 hrs by Western blot analysis. Type of data set: functional, cell-based. The gist of the method: as §1
The nature of data set [12]: Half life in Sprague-Dawley rat at 3.90 mg/kg, po by LC-ESI-MS/MS analysis. The data set is classed as ADME, organism-based. The settings on record: in vivo, 3.9 mg/kg.
Data set [13] in a line: Aqueous solubility of the compound by HPLC method. Type of data set: physicochemical. The settings on record: buffer. The method, boiled down: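 Solubility determined by an HPLC method, with one-point calibration against standards of known concentration. Mean ± SD of at least three independent experiments.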
Data set [14] is described as follows: Oral bioavailability in Sprague-Dawley rat at 3.90 mg/kg by LC-ESI-MS/MS analysis. The data set is classed as ADME, organism-based. The settings on record: in vivo, 3.9 mg/kg.
Data set [15] concerns HCT-116. As to the kind of experiment: Induction of apoptosis in human HCT116 cells assessed as activation of caspase 3/7 at 2 uM after 48 hrs by Western blot analysis. The data set is classed as functional, cell-based. The method, boiled down: as §1
Another data set relates to KB. As to the kind of experiment: Antiproliferative activity against human KB cells after 72 hrs by sulforhodamine B assay. The data set is classed as functional, cell-based. The gist of the method:
(§3)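 Cells grown in ATCC-specified medium with 10% heat-inactivated FBS, penicillin/streptomycin and 10 mM Hepes, at 37 °C under 5% CO2. Seeded, cultured overnight, then exposed to gradient concentrations for 72 h. Growth read by SRB staining; inhibition % = [1−(A450 treated/A450 control)]×100. IC50 obtained by the Logit method from independent experiments.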

The nature of data set [16]: Antiproliferative activity against human KB/VCR cells after 72 hrs by sulforhodamine B assay. The data set is classed as functional, cell-based. The gist of the method:
as §3

In data set [17] the test system is HCT-116. As to the kind of experiment: Induction of apoptosis in human HCT116 cells pretreated with Z-VAD-FMK pan-caspase inhibitor for 1 hr assessed as activation of caspase 3/7 at 2 uM after 48 hrs by Western blot analysis. The data set is classed as functional, cell-based. The gist of the method: as §1
A short description of data set [18]: Half life in human liver microsomes at 0.1 uM up to 60 mins by LC-MS/MS analysis. The data set is classed as ADME, microsome. The method, boiled down: (§4)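 Compound at 0.1 μM final (0.01% DMSO, 0.005% BSA) incubated at 37 °C with human, rat or mouse liver microsomes (0.33 mg/mL protein) in 0.1 M Tris/HCl pH 7.4, with 5 mM MgCl2 and 1 mM NADPH. Samples taken at 0, 7, 17, 30 and 60 min, quenched by methanol precipitation, centrifuged, and parent measured by LC-MS/MS. T1/2 and Clint derived.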

The test system of data set [19] is Liver. The experiment in a line: Intrinsic clearance in human liver microsomes assessed as per mg protein up to 60 mins by LC-MS/MS analysis. The settings on record: 1 h. Type of data set: ADME, microsome. The gist of the method: as §4
For data set [20], the system named is HCT-116. The experiment in a line: Induction of apoptosis in human HCT116 cells pretreated with Z-VAD-FMK pan-caspase inhibitor for 1 hr assessed as early apoptotic cells at 2 uM after 48 hrs by Annexin V-FITC/propidium iodide staining-based FACS analysis (reference value: 1.34%). Set-up: scale not given: the % may be the effect or the level left. The data set is classed as functional.

Data set [21] relates to HCT-116. As to the kind of experiment: Induction of apoptosis in human HCT116 cells assessed as late apoptotic cells at 2 uM after 48 hrs by Annexin V-FITC/propidium iodide staining-based FACS analysis (reference value: 5.74%). The data set is classed as functional.
Data set [22] relates to HCT-116. As to the kind of experiment: Induction of apoptosis in human HCT116 cells pretreated with Z-VAD-FMK pan-caspase inhibitor for 1 hr assessed as cleavage of PARP at 2 uM after 48 hrs by Western blot analysis. Type of data set: functional, cell-based. The gist of the method:
as §1

The test system of data set [23] is Liver. As to the kind of experiment: Intrinsic clearance in mouse liver microsomes assessed per mg protein up to 60 mins by LC-MS/MS analysis. Type of data set: ADME, microsome. The settings on record: 1 h. The method, boiled down:
as §4

Data set [24] in a line: Half life in rat liver microsomes at 0.1 uM up to 60 mins by LC-MS/MS analysis. The data set is classed as ADME, microsome. The method, boiled down:
as §4

In data set [25] the test system is Liver. The experiment in a line: Half life in mouse liver microsomes at 0.1 uM up to 60 mins by LC-MS/MS analysis. Type of data set: ADME, microsome. Particulars: microsomes, 1 h, 0.1 µM. The gist of the method: as §4
Data set [26] deals with Liver. The experiment in a line: Intrinsic clearance in rat liver microsomes assessed per mg protein up to 60 mins by LC-MS/MS analysis. Type of data set: ADME, microsome. Particulars: 1 h. The method, boiled down:
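Liver microsomes (0.33 mg/mL protein) in 0.1 M Tris/HCl pH 7.4 with 5 mM MgCl2, 1 mM NADPH, compound at 0.1 μM final (0.01% DMSO, 0.005% BSA), 37 °C; samples at 0, 7, 17, 30, 60 min quenched in methanol, centrifuged, LC-MS/MS; T1/2 and Clint per g protein derived.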

The test system of data set [27] is HCT-116. The experiment in a line: Induction of apoptosis in human HCT116 cells assessed as early apoptotic cells at 2 uM after 48 hrs by Annexin V-FITC/propidium iodide staining-based FACS analysis (reference value: 2.35%). The data set is classed as functional.

pIC50: −log10 of the molar value. Activity calls are given as the source filed them.

What is called half-life is the time needed for the level to fall by half in the phase considered. The solubility is the dissolved amount per volume that the medium holds. The term bioavailability denotes dose-corrected exposure relative to a reference, in per cent. What is called pIC50 is the negative decadic logarithm of the IC50, by convention in mol/L.

As to `CCN(CC)CCCn1c2c(c3ccccc3c1=O)C(=O)C(=O)c1cc(C)oc1-2`, the outcome in the data set on HCT-116 [1], with HCT-116 [3] and with HCT-116 [4] was inactive. The Activity result in the data set with HCT-116 [2], with HCT-116 [8] and in the data set on HCT-116 [9] was “Dose-dependent effect” in each case. The result in the data set with HCT-116 [5] was Active. In addition, the TGI entry in the data set with HCT-116 [6] and with HCT-116 [7] was “Active” in each case.

On to `Cc1coc2c1C(=O)C(=O)c1c-2ccc2c(C)cccc12` [TANSHINONE I], for which the Activity with HCT-116 [10] was 7.11%; with HCT-116 [20], 4.24%; with HCT-116 [21], 5.46%; with HCT-116 [27], 3.81%. Also, the outcome in the data set with HCT-116 [11], with HCT-116 [15], with HCT-116 [5], in the data set on HCT-116 [17] and with HCT-116 [22] was inactive. This molecule also had a half-life in data set [12] of 10.2 min. Also, the solubility in [13] is under 0.1 µg/mL. The molecule further came in with a bioavailability in data set [14] of 0%. Besides, the pIC50 in the data set on KB is 5.23; in data set [16], 5.36. Besides, the half-life at 0.1 µM is 6.45 min in data set [18] and 2.51 min in [24]. Besides, the intrinsic clearance was 325 mL/min/g in the data set on Liver [19], “Nd(Unstable)” in the data set with Liver [23] and 836 mL/min/g with Liver [26]. In the data set on Liver [25], the t1/2 entry is recorded as “Nd(Unstable)”.

The record behind these values is ChEMBL document CHEMBL4033782, “Structural Modification of Natural Product Tanshinone I Leading to Discovery of Novel Nitrogen-Enriched Derivatives with Enhanced Anticancer Profile and Improved Drug-like Properties” (J Med Chem, 2018).
